# Measurements as given in ChEMBL document CHEMBL1139261, “Synthesis and biological evaluation of a series of tangeretin-derived chalcones” (Bioorg Med Chem Lett, 2009).
# pIC50: −log10 of the molar value. Activity calls are given as the source filed them. No cut-off for these calls is given here.
# Experiments:
# KB [1] = experiment: Growth inhibition of human KB cells […] after 72 hrs by MTS assay; type: functional
# In short: (§1)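 KB human buccal carcinoma cells incubated with chalcone for 72 h. Growth read by MTS assay and expressed as percent inhibition of cell growth.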
# Leishmania donovani = experiment: Antileishmanial activity against Leishmania donovani MHOM/ET/1967/HU3 (LV9) promastigotes after 72 hrs by MTT assay; type: functional, organism-based
# In short: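 Promastigotes of L. donovani LV9 clone (MHOM/ET/67/HU3) exposed to drug for 72 h. Viability read by MTT assay and IC50 derived.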
# [2] = Inhibition of tubulin assembly at 200 uM
# In short: (§2)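 Tubulin assembly followed by the Zavala and Guenard method, with compounds tested at 0.1 mg/ml (about 2 × 10^-4 M). IC50 is expressed as a ratio to the deoxypodophyllotoxin IC50.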
# Leishmania amazonensis = experiment: Antileishmanial activity against Leishmania amazonensis LV9 ([…]/M1841) amastigotes infected in mouse macrophage after 30 hrs by MTT assay; type: functional, organism-based
# In short: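 Intracellular amastigotes of L. amazonensis LV9 (MPROB/BR/1972/M1841), isolated from lesions and purified, grown inside murine macrophages. Compounds incubated with infected macrophages for 30 h. IC50 reported.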
# P388 = experiment: Cytotoxicity against mouse P388 cells; type: functional, cell-based
# [3] = Inhibition of tubulin assembly assessed as ratio of IC50 for drug to IC50 for deoxypodophyllotoxin
# HL-60 [4] = experiment: Induction of apoptosis in human HL60 cells assessed as fold activation of caspase 3/7 at 100 nM; type: functional
# In short: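 HL60 human leukemia cells; caspase 3/7 activation measured using DEVD-AMC substrate; reported as fold activation at the optimal compound concentration.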
# [5] = Inhibition of tubulin assembly; in short: as §2
# KB [6] = experiment: Antiproliferative activity against human KB cells after 72 hrs by MTS assay; type: functional, cell-based
# HL-60 [7] = experiment: Induction of apoptosis in human HL60 cells assessed as fold activation of caspase 3/7 at 10 uM; type: functional
# In short: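 HL60 human leukemia cells treated with compound. Caspase 3/7 activity measured with DEVD-AMC substrate and given as fold activation at the optimal compound concentration.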
# [8] = Selectivity index, ratio of IC50 for mouse macrophage to IC50 for Leishmania amazonensis LV9 ([…]/M1841) amastigotes
# In short: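 Selectivity index is the IC50 for cytotoxicity against murine macrophages divided by the IC50 against L. amazonensis LV9 intracellular amastigotes. Amastigotes were assayed after 30 h incubation of infected macrophages with drug.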
# KB [9] = experiment: Cytotoxicity against human KB cells; type: functional, cell-based; in short: as §1
Compound,inhibition (INH) (KB [1]),pIC50 (Leishmania donovani),inhibition [2],Activity (Leishmania amazonensis),Ratio IC50 [3],pIC50 [5],also measured
COc1ccc(/C=C/C(=O)c2c(OC)c(OC)c(OC)c(OC)c2OC)cc1O,22%,4.70,< 30%,–,–,–,–
COc1ccc(/C=C/C(=O)c2cc(OC)c(OC)c(OC)c2)cc1[N+](=O)[O-],44%,5.55,–,inactive,–,–,–
COc1c(O)c(OC)c(OC)c(C(=O)/C=C/c2ccccc2)c1O [ISODIDYMOCARPIN],–,–,–,–,–,–,pIC50 (P388): 4.95
COc1ccc(/C=C/C(=O)c2c(OC)c(OC)c(OC)c(OC)c2OC)cc1[N+](=O)[O-],19%,–,< 30%,–,–,–,–
COc1ccc(/C=C/C(=O)c2cc(OC)c(OC)c(OC)c2)cc1O,100%,–,–,–,1.3,5.37,fold change (FC) (HL-60 [4]): 3.6; pIC50 (KB [6]): 7.77
COc1ccc(/C=C/C(=O)c2cc(OC)c(OC)c(OC)c2)cc1N,100%,–,–,–,1,5.43,fold change (FC) (HL-60 [4]): 3.6; pIC50 (KB [6]): 7.51
COc1ccc(/C=C/C(=O)c2c(O)c(OC)c(OC)c(OC)c2OC)cc1[N+](=O)[O-],43%,5.28,< 30%,inactive,–,–,fold change (FC) (HL-60 [7]): 1.2
COc1ccc(/C=C/C(=O)c2c(O)c(OC)c(OC)c(OC)c2OC)cc1N,40%,4.36,–,inactive,4.1,4.85,fold change (FC) (HL-60 [7]): 2.9
COc1ccc(/C=C/C(=O)c2c(OC)c(OC)c(OC)c(OC)c2OC)cc1N,29%,–,< 30%,–,–,–,–
COc1c(O)c(C(=O)/C=C/c2cccc([N+](=O)[O-])c2)c(OC)c(OC)c1OC,31%,5.36,–,–,–,–,pIC50 (Leishmania amazonensis): 4.59; Ratio IC50 [8]: 2.5
COc1c(O)c(OC)c(C(=O)/C=C/c2ccccc2)c(O)c1OC [PEDICIN],–,–,–,–,–,3.52,pIC50 (KB [9]): 4.67
COc1cc(C(=O)/C=C/c2cccc([N+](=O)[O-])c2)cc(OC)c1OC,29%,6.40,–,–,–,–,pIC50 (Leishmania amazonensis): 4.59; Ratio IC50 [8]: 2.8
COc1ccc(/C=C/C(=O)c2c(O)c(OC)c(OC)c(OC)c2OC)cc1O,49%,4.60,–,inactive,3.8,4.89,fold change (FC) (HL-60 [7]): 3.2
